Source: ChEMBL document CHEMBL1136789, “Synthesis and biological evaluation of new 2-(4,5-dihydro-1H-imidazol-2-yl)-3,4-dihydro-2H-1,4-benzoxazine derivatives” (J Med Chem, 2003)

How the values were obtained:
[1] = biological target: T1, Alpha-1A adrenergic receptor (Bos taurus, UniProt P18130); assay: In Vitro Alpha-1 adrenergic receptor binding affinity on calf frontal cortex membrane preparation; assay type: tissue-based
T1 sequence (P18130 whole entry): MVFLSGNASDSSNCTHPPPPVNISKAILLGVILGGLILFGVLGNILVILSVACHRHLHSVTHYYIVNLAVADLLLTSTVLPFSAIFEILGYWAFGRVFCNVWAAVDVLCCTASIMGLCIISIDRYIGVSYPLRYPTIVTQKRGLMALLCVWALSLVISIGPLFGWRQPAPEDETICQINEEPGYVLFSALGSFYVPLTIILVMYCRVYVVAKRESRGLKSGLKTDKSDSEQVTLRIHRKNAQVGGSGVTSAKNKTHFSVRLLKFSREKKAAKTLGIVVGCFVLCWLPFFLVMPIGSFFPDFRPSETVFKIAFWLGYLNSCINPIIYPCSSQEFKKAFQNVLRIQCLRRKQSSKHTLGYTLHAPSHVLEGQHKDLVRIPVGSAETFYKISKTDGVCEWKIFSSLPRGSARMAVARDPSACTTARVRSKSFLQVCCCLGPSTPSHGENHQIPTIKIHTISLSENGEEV
Outline: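 Calf frontal cortex membranes (0.5 mg protein/mL) incubated 40 min at 25 °C with 0.5 nM [3H]prazosin in 50 mM phosphate buffer with 10 mM MgCl2. Competitors at 10^-9 to 10^-4 M. Nonspecific binding set with 10 µM phentolamine. Stopped by rapid vacuum filtration through glass fibre filters, then washed three times with ice-cold buffer. Ki reported.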

[2] = In vitro alpha-2 adrenergic receptor binding affinity was determined on calf frontal cortex membrane preparation; assay type: tissue-based, Bos taurus
[3] = system: Rattus norvegicus; assay: Effect after 25 mg/kg, po, on heart rate in conscious spontaneously hypertensive rats; assay type: functional
Outline: (§1)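 Studied conscious 24 h after surgery. Dosed by oral gavage after ≥40 min stabilisation, n=6/group. Vehicle 0.5% carboxymethylcellulose, 5 mL/kg. MAP and HR recorded over 24 h. Output is the maximal change from baseline (mmHg, bpm, %). Repeated-measures ANOVA with Dunnett's tests.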

[4] = system: Rattus norvegicus; assay: Effect at (25 mg/kg, ip) on heart rate in anesthetized spontaneously hypertensive rats; assay type: functional
Outline: (§2)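 Adult male SHR anaesthetised with sodium pentobarbital 50 mg/kg ip, left carotid catheter filled with heparinised saline. BP and HR (HR from pulse pressure) stabilised ≥40 min before a single ip dose, n=6/group. Vehicle 0.5% carboxymethylcellulose in water, 2.5 mL/kg. Recorded over 90 min. Output is the maximal change in MAP (mmHg) and HR (bpm) from pre-dose baseline, also as %. Repeated-measures ANOVA with Dunnett's tests.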

[5] = system: Rattus norvegicus; assay: Effect after 25 mg/kg, po, on mean arterial blood pressure in conscious spontaneously hypertensive rats; assay type: functional; outline: as §1
[6] = system: Rattus norvegicus; assay: Effect (25 mg/kg ip) on heart rate in anesthetized spontaneously hypertensive rats; assay type: functional; outline: as §2
[7] = system: Rattus norvegicus; assay: Effect (25 mg/kg ip) on mean arterial blood pressure in anesthetized spontaneously hypertensive rats; assay type: functional; outline: as §2

CN1CC(C2=NCCN2)Oc2ccccc21 (stereo not given)
Ki [1]: 1100 nM
Ki [2]: 74 nM
Max delta HR [3]: -97 beats min-1
Variation [3]: -26%
Max delta HR [4]: -148 beats min-1
Max delta MAP [5]: -65 mmHg
Variation [5]: -36%
Variation [6]: -44%
Max delta MAP [7]: -36 mmHg
Variation [7]: -21%
